The values that follow come from paper PMC4885108 (Journal of medicinal chemistry, 2016).

For one data set, the system named is B. cereus ATCC 13061. As to conditions: ref 22 (Bouley et al.); cited from earlier work.
Data set [1] has as its system red blood cells. As to conditions: at 64 μg/mL; ref 22 (Bouley et al.); cited from earlier work.
The test system of another data set is S. oralis ATCC 9811. As to conditions: ref 22 (Bouley et al.); cited from earlier work.
For a further data set, the system named is E. faecalis 99. As to conditions: vancomycin-resistant clinical isolate; ref 22 (Bouley et al.); cited from earlier work.
The subject of another data set is S. pyogenes ATCC 49399. As to conditions: ref 22 (Bouley et al.); cited from earlier work.
Data set [2] is described as follows: Compound levels in plasma and uninfected thighs in the neutropenic thigh model. Format: in vivo, mouse. As to conditions: for levels in plasma / levels in the thighs (uninfected): 24 h after infection (7 h after the last dose).
A further data set concerns S. aureus. Nature of the data set: MBC determination, three strains of S. aureus together. It counts as cell-based.
The next data set deals with E. faecalis ATCC 29212. As to conditions: quality control strain; ref 22 (Bouley et al.); cited from earlier work.
Another data set has as its system MRSA NRS70. Nature of the data set: Mouse neutropenic thigh infection model. It counts as in vivo. As to conditions: thighs harvested at 24 h.
Data set [3] deals with B. licheniformis ATCC 12759. As to conditions: ref 22 (Bouley et al.); cited from earlier work.
Another data set is described as follows: Fast PK studies. It counts as in vivo. As to conditions: mouse, plasma, iv. Summed up:
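Female ICR mice (n = 2 per time point) got one tail-vein iv injection of 5, 10 or 20 mg/kg in 25% DMSO/65% propylene glycol/10% water. Plasma was precipitated with acetonitrile containing internal standard, then run by UPLC-UV or MRM against 0–50 μg/mL calibration curves. AUC and CL came from noncompartmental analysis.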

Data set [4] relates to red blood cells. Nature of the data set: Hemolysis assay. Format: cell-based, human. As to conditions: at 64 μg/mL, Triton-X as positive control.
The test system of another data set is S. aureus strains. Kind of data set: MIC, all S. aureus strains tested. It counts as cell-based. As to conditions: Staphylococcus aureus, read-out: MIC for all S. aureus strains tested. Summed up:
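CLSI broth microdilution: 2-fold serial compound dilutions in cation-adjusted Mueller–Hinton broth, set up in triplicate. Inoculum 5 × 10^5 CFU/mL.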

A further data set in a line: Full PK study. It counts as in vivo, mouse. As to conditions: 10 mg/kg.
Where [5] appears, read: 20 mg/kg subcutaneously every 8 h.
Where [6] appears, read: 10 mg/kg, fast PK AUC0–last, mice, single iv dose 10 mg/kg.

Read-outs that look alike come from different tables or passages of the source.

Take `N#Cc1ccc(/C=C/c2nc3ccccc3c(=O)n2-c2cccc(C(=O)O)c2)cc1` [Compound 2, (E)-3-(3-Carboxyphenyl)-2-(4-cyanostyryl)quinazolin-4(3H)-one]: in the data set on B. cereus ATCC 13061, the “MIC B. cereus ATCC 13061” value is >128 µg/mL. Moreover, the hemolysis with red blood cells [1] is <1%. In addition, in the data set on S. oralis ATCC 9811, the “MIC S. oralis ATCC 9811” value was >128 µg/mL. Besides, the “MIC E. faecalis 99” value in the data set on E. faecalis 99 was >128 µg/mL. Besides, the “MIC S. pyogenes ATCC 49399” value in the data set with S. pyogenes ATCC 49399 was >128 µg/mL. Besides, in data set [2] (20 mg/kg sc every 8 h), the levels in plasma came out at 1130 ± 1070 ng/mL and the “levels in the thighs (uninfected)” value stood at 24 ± 23 ng/mL. In addition, in the data set on S. aureus, the “fold difference between MIC and MBC” value is > 4 fold. In addition, the “MIC E. faecalis ATCC 29212” value with E. faecalis ATCC 29212 was >128 µg/mL. For the same compound, the “lowering of the bacterial load compared to the negative control” value (“lowering … compared to the negative control” below) in the data set on MRSA NRS70 (setting [5]) is “not able to achieve statistically significant efficacy”. Moreover, the “MIC B. licheniformis ATCC 12759” value in data set [3] was >128 µg/mL.
The clearance is the rate of elimination divided by the concentration. Higher therefore signals a high capacity for elimination. Consider `O=c1c2ccccc2nc(/C=C/c2ccc(F)cc2)n1-c1cccc(O)c1` [Compound 5, (E)-3-(3-Hydroxyphenyl)-2-(4-fluorostyryl)quinazolin-4(3H)-one], for which, in the data set “Fast PK studies” (5 mg/kg), the clearance turned out to be 11 mL/min/kg and the clearance at 8 h was determined as 10.7 mL/min/kg. For the same compound, the hemolysis result with red blood cells [4] is reported as “no significant hemolytic activity”.
A word on the AUC(0-t): it is exposure summed from dosing to a finite time, without extrapolation to infinity. `N#Cc1ccc(/C=C/c2nc3ccccc3c(=O)n2-c2cccc(O)c2)cc1` [Compound 15, (E)-3-(3-Hydroxyphenyl)-2-(4-cyanostyryl)quinazolin-4(3H)-one]: in the data set “Fast PK studies” (5 mg/kg), the AUC(0-t) is 450 ng·h/mL and the clearance at 8 h was 186 mL/min/kg.
A word on the MIC: it is the lowest concentration found to suppress growth. `C#Cc1ccc(/C=C/c2nc3ccccc3c(=O)n2-c2cccc(C(=O)O)c2)cc1` [Compound 27, (E)-3-(3-Carboxyphenyl)-2-(4-ethynylstyryl)quinazolin-4(3H)-one]: the MIC in the data set on S. aureus strains is ≤ 0.5 µg/mL. This compound showed a clearance in the data set “Fast PK studies” (10 mg/kg) of 6.4 mL/min/kg. In the data set “Full PK study” (ICR, mouse, plasma, iv), this compound showed an AUC(0-t) of 25700 ng·h/mL and a clearance of 6.4 mL/min/kg. Also, the “volume of distribution (Vd), fold higher than compound 2” value in the data set “Full PK study” (mice, iv) was determined as 10 fold. Further, the “Cmax after po administration, fold higher than compound 2” value in the data set “Full PK study” (mice, po) worked out at 2 fold. Moreover, in data set [2] (20 mg/kg sc every 8 h), the levels in plasma was determined as 2430 ± 1640 ng/mL and the “levels in the thighs (uninfected)” value amounted to 220 ± 170 ng/mL. In [2] (24 h after infection, 20 mg/kg sc every 8 h), the “levels in thighs, fold higher than compound 2” value is reported as 9 fold. Further, the “fold difference between MIC and MBC” value in the data set with S. aureus is given as > 4 fold. In the data set with MRSA NRS70 (setting [5]), the “lowering … compared to the negative control” value is on record as “statistically significant lowering of the bacterial load”.
For the compound `O=C(O)c1cccc(-n2c(/C=C/c3ccc(F)cc3)nc3ccccc3c2=O)c1` [Compound 30, (E)-3-(3-Carboxyphenyl)-2-(4-fluorostyryl)quinazolin-4(3H)-one], the clearance at 8 h in the data set “Fast PK studies” (20 mg/kg) was 7.8 mL/min/kg.
As for `CC(=O)Nc1cccc(-n2c(/C=C/c3ccc(F)cc3)nc3ccccc3c2=O)c1` [Compound 42, (E)-3-(3-Acetamidophenyl)-2-(4-fluorostyryl)quinazolin-4(3H)-one], the clearance in the data set “Fast PK studies” (10 mg/kg) came out at 88 mL/min/kg. Besides, the AUC(0-t) in the data set “Fast PK studies” (setting [6]) is 4730 ng·h/mL.
In “Fast PK studies” (10 mg/kg), `CS(=O)(=O)Nc1cccc(-n2c(/C=C/c3ccc(F)cc3)nc3ccccc3c2=O)c1` [Compound 43, (E)-3-(3-Methylsulfonamidophenyl)-2-(4-fluorostyryl)-quinazolin-4(3H)-one] gave a clearance of 28 mL/min/kg. Further, the AUC(0-t) in the data set “Fast PK studies” (setting [6]) was 13700 ng·h/mL.
Consider `N#Cc1ccc(/C=C/c2nc3ccccc3c(=O)n2-c2cccc(N)c2)cc1` [Compound 50, (E)-3-(3-Aminophenyl)-2-(4-cyanostyryl)quinazolin-4(3H)-one], for which, in “Fast PK studies” (10 mg/kg), the clearance at 8 h stood at 25 mL/min/kg. For the same compound, in the data set on red blood cells [4], the hemolysis result was “some hemolysis”.
In “Fast PK studies” (5 mg/kg), `CC(=O)Nc1cccc(-n2c(/C=C/c3ccc(C#N)cc3)nc3ccccc3c2=O)c1` [Compound 52, (E)-3-(3-Acetamidophenyl)-2-(4-cyanostyryl)quinazolin-4(3H)-one] gave a clearance at 8 h of 131 mL/min/kg.
For the compound `CC(=O)NCc1cccc(-n2c(/C=C/c3ccc(C#N)cc3)nc3ccccc3c2=O)c1` [Compound 53, (E)-3-(3-(Acetamidomethyl)phenyl)-2-(4-cyanostyryl)-quinazolin-4(3H)-one], the clearance at 8 h in the data set “Fast PK studies” (10 mg/kg) was 35 mL/min/kg.
The compound `CS(=O)(=O)Nc1cccc(-n2c(/C=C/c3ccc(C#N)cc3)nc3ccccc3c2=O)c1` [Compound 54, (E)-3-(3-Methylsulfonamidophenyl)-2-(4-cyanostyryl)-quinazolin-4(3H)-one] registered a clearance at 8 h in the data set “Fast PK studies” (5 mg/kg) of 162 mL/min/kg.
As for `N#Cc1ccc(/C=C/c2nc3ccccc3c(=O)n2-c2cccc(C(=O)NCCO)c2)cc1` [Compound 57, (E)-3-(3-(2-Hydroxyethyl)carbomylphenyl)-2-(4-cyanostyryl)quinazolin-4(3H)-one], in the data set “Fast PK studies” (10 mg/kg), the clearance at 8 h was determined as 29 mL/min/kg.
As for `CC(=O)NC[C@H]1CN(c2ccc(N3CCOCC3)c(F)c2)C(=O)O1` [linezolid, reference compound], in data set [2] (10 mg/kg sc every 8 h), the levels in plasma result is recorded as “not quantifiable” and the “levels in the thighs (uninfected)” value is listed as “not quantifiable”. Moreover, in the data set on MRSA NRS70 (10 mg/kg subcutaneously every 8 h), the “lowering … compared to the negative control” value is listed as “statistically significant lowering of the bacterial load”.
